Test results published in ChEMBL document CHEMBL1817569, “Synthesis, antifungal activity and QSAR study of 2-arylhydroxynitroindoles” (Eur J Med Chem, 2011).
Converted amounts (≈) assume the structure as drawn.

system: Sclerotinia sclerotiorum; assay: Fungicidal activity against Sclerotinia sclerotiorum assessed as mycelium growth inhibition after 72 hrs; type: functional, organism-based; details: not given
Method in brief: (§1)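 EC50 from radial mycelial growth on potato-saccharose agar over a 1–100 concentration range. Inverted 3-mm fungus-coated discs are placed on the agar and incubated at 25 °C. Colony diameter (mm) is measured at 72 h, with plain medium as blank. Percent inhibition = (DC − DT)/DC × 100. Triplicate tests.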

SMILES	EC50 [µg/mL]
Cc1c(-c2ccccc2)[nH]c2cc([N+](=O)[O-])cc(O)c12	8.65 (≈ 32.2 µM)
O=[N+]([O-])c1cc(O)c2cc(-c3ccccc3)[nH]c2c1	17.2 (≈ 67.7 µM)
CC(C)(C)C(=O)C(Oc1ccc(Cl)cc1)n1cncn1 (stereo not drawn) [TRIADIMEFON]	6.18 (≈ 21 µM)

system: Venturia inaequalis; assay: Fungicidal activity against Venturia inaequalis assessed as mycelium growth inhibition at 30 ug/mL after 72 hrs; type: functional; details: read-out: GI
Method in brief: (§2)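 Radial mycelial growth test on potato-saccharose agar mixed with compound at a single concentration. Plates are inoculated with inverted 3-mm fungus-coated discs and incubated at 25 °C. Colony diameter (mm) is read at 72 h against medium without sample. Inhibition I = [(DC − DT)/DC] × 100%. Three replicates.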

SMILES	inhibition of growth at 30 µg/mL [%]
Cc1c(-c2ccccc2)[nH]c2cc([N+](=O)[O-])cc(O)c12	93
O=[N+]([O-])c1cc(O)c2cc(-c3ccccc3)[nH]c2c1	89
O=[N+]([O-])c1cc(O)c2cc(-c3ccccc3Cl)[nH]c2c1	44
O=[N+]([O-])c1cc(O)c2cc(-c3ccc(Cl)cc3Cl)[nH]c2c1	26
CC(C)(C)C(=O)C(Oc1ccc(Cl)cc1)n1cncn1 (stereo not drawn) [TRIADIMEFON]	42

system: Fusarium oxysporum; assay: Fungicidal activity against Fusarium oxysporum assessed as mycelium growth inhibition after 72 hrs; type: functional, organism-based; details: not given; method in brief: as §1

SMILES	EC50 [µg/mL]
Cc1c(-c2ccccc2)[nH]c2cc([N+](=O)[O-])cc(O)c12	18 (≈ 67.1 µM)
O=[N+]([O-])c1cc(O)c2cc(-c3ccccc3)[nH]c2c1	21.5 (≈ 84.6 µM)
CC(C)(C)C(=O)C(Oc1ccc(Cl)cc1)n1cncn1 (stereo not drawn) [TRIADIMEFON]	3.25 (≈ 11.1 µM)

system: Rhizoctonia solani; assay: Fungicidal activity against Rhizoctonia solani assessed as mycelium growth inhibition after 72 hrs; type: functional, organism-based; details: not given; method in brief: as §1

SMILES	EC50 [µg/mL]
Cc1c(-c2ccccc2)[nH]c2cc([N+](=O)[O-])cc(O)c12	5.86 (≈ 21.8 µM)
O=[N+]([O-])c1cc(O)c2cc(-c3ccccc3)[nH]c2c1	11.2 (≈ 44.1 µM)
CC(C)(C)C(=O)C(Oc1ccc(Cl)cc1)n1cncn1 (stereo not drawn) [TRIADIMEFON]	20.6 (≈ 70.1 µM)

system: Rhizoctonia solani; assay: Fungicidal activity against Rhizoctonia solani assessed as mycelium growth inhibition at 30 ug/mL after 72 hrs; type: functional; details: read-out: GI; method in brief: as §2

SMILES	inhibition of growth at 30 µg/mL [%]
Cc1c(-c2ccccc2)[nH]c2cc([N+](=O)[O-])cc(O)c12	100
O=[N+]([O-])c1cc(O)c2cc(-c3ccccc3)[nH]c2c1	100
O=[N+]([O-])c1cc(O)c2cc(-c3ccccc3Cl)[nH]c2c1	100
O=[N+]([O-])c1cc(O)c2cc(-c3ccc(Cl)cc3Cl)[nH]c2c1	36
CC(C)(C)C(=O)C(Oc1ccc(Cl)cc1)n1cncn1 (stereo not drawn) [TRIADIMEFON]	66

system: Bipolaris sorokiniana; assay: Fungicidal activity against Bipolaris sorokiniana assessed as mycelium growth inhibition after 72 hrs; type: functional, organism-based; details: not given; method in brief: as §1

SMILES	EC50 [µg/mL]
Cc1c(-c2ccccc2)[nH]c2cc([N+](=O)[O-])cc(O)c12	13 (≈ 48.5 µM)
O=[N+]([O-])c1cc(O)c2cc(-c3ccccc3)[nH]c2c1	26.6 (≈ 105 µM)
CC(C)(C)C(=O)C(Oc1ccc(Cl)cc1)n1cncn1 (stereo not drawn) [TRIADIMEFON]	11 (≈ 37.4 µM)

system: Fusarium verticillioides; assay: Fungicidal activity against Fusarium moniliforme assessed as mycelium growth inhibition after 72 hrs; type: functional, organism-based; details: not given; method in brief: as §1

SMILES	EC50 [µg/mL]
Cc1c(-c2ccccc2)[nH]c2cc([N+](=O)[O-])cc(O)c12	3.48 (≈ 13 µM)
O=[N+]([O-])c1cc(O)c2cc(-c3ccccc3)[nH]c2c1	6.84 (≈ 26.9 µM)
CC(C)(C)C(=O)C(Oc1ccc(Cl)cc1)n1cncn1 (stereo not drawn) [TRIADIMEFON]	2.41 (≈ 8.2 µM)

system: Sclerotinia sclerotiorum; assay: Fungicidal activity against Sclerotinia sclerotiorum assessed as mycelium growth inhibition at 30 ug/mL after 72 hrs; type: functional; details: read-out: GI; method in brief: as §2

SMILES	inhibition of growth at 30 µg/mL [%]
Cc1c(-c2ccccc2)[nH]c2cc([N+](=O)[O-])cc(O)c12	100
O=[N+]([O-])c1cc(O)c2cc(-c3ccccc3)[nH]c2c1	100
O=[N+]([O-])c1cc(O)c2cc(-c3ccccc3Cl)[nH]c2c1	100
O=[N+]([O-])c1cc(O)c2cc(-c3ccc(Cl)cc3Cl)[nH]c2c1	29
CC(C)(C)C(=O)C(Oc1ccc(Cl)cc1)n1cncn1 (stereo not drawn) [TRIADIMEFON]	47

system: Venturia inaequalis; assay: Fungicidal activity against Venturia inaequalis assessed as mycelium growth inhibition after 72 hrs; type: functional, organism-based; details: not given; method in brief: as §1

SMILES	EC50 [µg/mL]
Cc1c(-c2ccccc2)[nH]c2cc([N+](=O)[O-])cc(O)c12	15.4 (≈ 57.4 µM)
O=[N+]([O-])c1cc(O)c2cc(-c3ccccc3)[nH]c2c1	16.9 (≈ 66.5 µM)
CC(C)(C)C(=O)C(Oc1ccc(Cl)cc1)n1cncn1 (stereo not drawn) [TRIADIMEFON]	20 (≈ 68.1 µM)

system: Bipolaris sorokiniana; assay: Fungicidal activity against Bipolaris sorokiniana assessed as mycelium growth inhibition at 30 ug/mL after 72 hrs; type: functional; details: read-out: GI; method in brief: as §2

SMILES	inhibition of growth at 30 µg/mL [%]
Cc1c(-c2ccccc2)[nH]c2cc([N+](=O)[O-])cc(O)c12	89
O=[N+]([O-])c1cc(O)c2cc(-c3ccccc3)[nH]c2c1	100
O=[N+]([O-])c1cc(O)c2cc(-c3ccccc3Cl)[nH]c2c1	100
O=[N+]([O-])c1cc(O)c2cc(-c3ccc(Cl)cc3Cl)[nH]c2c1	22
CC(C)(C)C(=O)C(Oc1ccc(Cl)cc1)n1cncn1 (stereo not drawn) [TRIADIMEFON]	71

system: Fusarium oxysporum; assay: Fungicidal activity against Fusarium oxysporum assessed as mycelium growth inhibition at 30 ug/mL after 72 hrs; type: functional; details: read-out: GI; method in brief: as §2

SMILES	inhibition of growth at 30 µg/mL [%]
Cc1c(-c2ccccc2)[nH]c2cc([N+](=O)[O-])cc(O)c12	87
O=[N+]([O-])c1cc(O)c2cc(-c3ccccc3)[nH]c2c1	88
O=[N+]([O-])c1cc(O)c2cc(-c3ccccc3Cl)[nH]c2c1	88
O=[N+]([O-])c1cc(O)c2cc(-c3ccc(Cl)cc3Cl)[nH]c2c1	25
CC(C)(C)C(=O)C(Oc1ccc(Cl)cc1)n1cncn1 (stereo not drawn) [TRIADIMEFON]	60

system: Fusarium verticillioides; assay: Fungicidal activity against Fusarium moniliforme assessed as mycelium growth inhibition at 30 ug/mL after 72 hrs; type: functional; details: read-out: GI; method in brief: as §2

SMILES	inhibition of growth at 30 µg/mL [%]
Cc1c(-c2ccccc2)[nH]c2cc([N+](=O)[O-])cc(O)c12	100
O=[N+]([O-])c1cc(O)c2cc(-c3ccccc3)[nH]c2c1	100
O=[N+]([O-])c1cc(O)c2cc(-c3ccccc3Cl)[nH]c2c1	100
O=[N+]([O-])c1cc(O)c2cc(-c3ccc(Cl)cc3Cl)[nH]c2c1	54
CC(C)(C)C(=O)C(Oc1ccc(Cl)cc1)n1cncn1 (stereo not drawn) [TRIADIMEFON]	79
